Test results: ChEMBL document CHEMBL4033794, “Discovery of Trifluoromethyl Glycol Carbamates as Potent and Selective Covalent Monoacylglycerol Lipase (MAGL) Inhibitors for Treatment of Neuroinflammation” (J Med Chem, 2018)

Columns and labels:
[1] = Lipophilicity, log D of the compound by HPLC analysis; format: physicochemical
Summary of the method: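 LogD determined by an HPLC-based (eLogD) method.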

[2] = Intrinsic clearance in human hepatocytes; format: ADME, cell-based, Hepatocyte; settings: read-out: CLH
Summary of the method: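 Substrate depletion in cryopreserved human hepatocytes; scaled intrinsic clearance in mL/min/kg.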

[3] = target: T1, Fatty-acid amide hydrolase 1 (Homo sapiens, UniProt O00519); assay: Inhibition of recombinant human FAAH using fluorogenic arachidonoyl-AMC as substrate preincubated for 30 mins followed by substrate addition measured after 60 mins by fluorescence based assay
T1 sequence (O00519 whole entry): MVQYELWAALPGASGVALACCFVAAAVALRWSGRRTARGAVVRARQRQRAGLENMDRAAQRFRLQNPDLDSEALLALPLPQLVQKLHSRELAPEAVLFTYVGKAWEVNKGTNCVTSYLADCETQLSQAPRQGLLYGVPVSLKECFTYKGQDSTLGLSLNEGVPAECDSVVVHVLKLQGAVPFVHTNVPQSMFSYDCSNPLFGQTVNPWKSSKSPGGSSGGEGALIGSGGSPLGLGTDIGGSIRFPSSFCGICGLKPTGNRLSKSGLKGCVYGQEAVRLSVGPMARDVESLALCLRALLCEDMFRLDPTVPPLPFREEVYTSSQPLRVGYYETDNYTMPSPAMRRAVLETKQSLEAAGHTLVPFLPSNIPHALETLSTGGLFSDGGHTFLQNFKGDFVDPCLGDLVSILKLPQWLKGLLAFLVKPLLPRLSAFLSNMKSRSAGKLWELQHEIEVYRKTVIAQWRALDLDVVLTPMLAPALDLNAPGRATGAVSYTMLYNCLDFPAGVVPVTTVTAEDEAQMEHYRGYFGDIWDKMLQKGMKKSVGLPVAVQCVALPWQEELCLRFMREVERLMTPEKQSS
Summary of the method: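 Human recombinant FAAH (0.0125 U final) in 50 mM Tris pH 9.0, 1 mM EDTA, preincubated 30 min at room temperature with compound (30 μM to 0.3 nM final); arachidonoyl-AMC 5 μM added, 60 min reaction, read Ex/Em 355/460. Inhibition vs no-compound and full-inhibition controls; four-parameter fit; geometric mean of ≥3 experiments.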

logD [1]: 3.8
CLint scaled [2]: 3.12 L/h/kg
IC50 [3]: 3.1 µM
SMILES: O=C(O[C@H](CO)C(F)(F)F)N1C[C@@H]2[C@H](C1)[C@H]2c1ccn(-c2ccc(F)cc2)n1
